How the values were obtained:
[1] = molecular target: Human immunodeficiency virus type 1 reverse transcriptase (Human immunodeficiency virus 1, UniProt Q72547); experiment: In vitro for inhibition of HIV-1 reverse transcriptase.
[2] = molecular target: Human immunodeficiency virus type 1 reverse transcriptase (Human immunodeficiency virus 1) (UniProt Q72547); experiment: In vitro for inhibition of HIV-1 reverse transcriptase at 1 uM
Procedure, shortened: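 Compounds were first screened as percent enzyme inhibition at a single 1 μM concentration. IC50 was not determined for compounds giving under 35% inhibition at 1 μM.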

SMILES	IC50 [1]	inhibition [2]
CCN1c2cccnc2N(C)C(=O)c2ccc(C)nc21	–	< 35%
CCN1c2cc(C)c(C)nc2N(C)C(=O)c2cccnc21	190 nM	–
CN1C(=O)c2cccnc2N(C2CC2)c2cc(Cl)cnc21	760 nM	–
CN1C(=O)c2cccnc2N(C2CC2)c2ncc(Cl)cc21	290 nM	–
CN1C(=O)c2cccnc2N(C2CC2)c2nc(Cl)ccc21	90 nM	–
CCN1c2cc(-c3cccc(N)c3)cnc2N(C)C(=O)c2cccnc21	–	< 35%
CCN1c2cc(C)c(C)nc2N(C)C(=O)c2cc(N)cnc21	150 nM	–
CN1C(=O)c2cccnc2N(C2CC2)c2ccc(Cl)nc21	1000 nM	–
CCN1c2ncccc2C(=O)N(C)c2nccc(C)c21	–	< 35%
CCN1c2cc(Br)c(Br)nc2N(C)C(=O)c2cccnc21	–	< 35%
CCN1c2ccc(C)nc2N(C)C(=O)c2cccnc21	1760 nM	–
CCN1c2ncccc2C(=O)N(C)c2ccc(-c3cccc(N)c3)nc21	70 nM	–

The next lines start with the values.

IC50 [1]	inhibition [2]	SMILES
1300 nM	–	CCN1c2cccnc2N(C)C(=O)c2cccnc21
–	< 35%	CCN1c2ncccc2C(=O)N(C)c2cc([N+](=O)[O-])cnc21
550 nM	–	CCN1c2cc(Br)cnc2N(C)C(=O)c2cccnc21
–	< 35%	CCN1c2cccnc2N(C)C(=O)c2cc(Br)cnc21
130 nM	–	CCN1c2ncc(N)cc2C(=O)N(C)c2cccnc21
–	< 35%	CCN1c2ccc([N+](=O)[O-])nc2N(C)C(=O)c2cccnc21
1000 nM	–	CCN1c2nc(C)ccc2C(=O)N(C)c2cccnc21
1300 nM	–	CCN1c2ncc(Br)cc2C(=O)N(C)c2cccnc21
280 nM	–	CCN1c2cccnc2N(C)C(=O)c2cc(N)cnc21

Reference: ChEMBL document CHEMBL1128303, “Novel non-nucleoside inhibitors of HIV-1 reverse transcriptase. 3. Dipyrido[2,3-b:2',3'-e]diazepinones” (J Med Chem, 1995)
